The results in this text go back to ChEMBL document CHEMBL4665666, “Discovery and characterization of trypanocidal cysteine protease inhibitors from the 'malaria box'” (Eur J Med Chem, 2019).

A word on the inhibition: it is the change of the read-out against control, counted positive when it falls.

Molecules are shown by their SMILES.

Assay [1] addresses Cruzipain (Trypanosoma cruzi) (UniProt P25779). Nature of the assay: Inhibition of recombinant Trypanosoma cruzi cruzain at 5 uM using Z-FR-AMC as substrate and measured at 12 sec interval for 5 mins without preincubation by fluorimetric analysis relative to control. A digest of the protocol: (§1)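 Recombinant rhodesain or cruzain (1 nM) in 0.1 M sodium acetate pH 5.5, 0.01% Triton X-100, 1 mM β-mercaptoethanol. Compound at a single concentration, either without or after 10 min enzyme pre-incubation. Inhibition is relative to DMSO, with E-64 as positive control. Done in duplicate (primary screen) or triplicate.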

For assay [2] the target is unchanged. Nature of the assay: Inhibition of recombinant Trypanosoma cruzi cruzain at 5 uM using Z-FR-AMC as substrate preincubated for 10 mins followed by substrate addition and measured at 12 sec interval for 5 mins by fluorimetric analysis relative to control. To be noted: time 15.0 min. A digest of the protocol: as §1
The target in assay [3] is Rhodesain (Trypanosoma brucei rhodesiense) (UniProt Q95PM0). Briefly: Inhibition of recombinant Trypanosoma brucei rhodesain expressed in Pichia pastoris at 5 uM using Z-FR-AMC as substrate and measured at 12 sec interval for 5 mins without preincubation by fluorimetric analysis relative to control. A digest of the protocol: as §1
Rhodesain (Trypanosoma brucei rhodesiense), sequence (Q95PM0 1-450): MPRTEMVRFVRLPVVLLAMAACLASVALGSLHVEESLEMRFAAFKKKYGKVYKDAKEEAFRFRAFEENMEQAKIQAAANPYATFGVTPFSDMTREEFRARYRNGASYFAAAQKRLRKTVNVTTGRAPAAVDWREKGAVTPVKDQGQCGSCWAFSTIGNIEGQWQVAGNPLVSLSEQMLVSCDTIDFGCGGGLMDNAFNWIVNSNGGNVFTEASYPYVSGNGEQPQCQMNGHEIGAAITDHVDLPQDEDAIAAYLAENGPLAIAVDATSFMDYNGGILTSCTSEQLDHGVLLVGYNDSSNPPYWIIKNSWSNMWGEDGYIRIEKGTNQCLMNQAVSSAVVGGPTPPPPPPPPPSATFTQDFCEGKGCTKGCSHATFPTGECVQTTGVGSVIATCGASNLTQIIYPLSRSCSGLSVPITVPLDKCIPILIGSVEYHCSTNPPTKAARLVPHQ
The target is the same in assay [4]. Briefly: Inhibition of recombinant Trypanosoma brucei rhodesain expressed in Pichia pastoris at 5 uM using Z-FR-AMC as substrate preincubated for 10 mins followed by substrate addition and measured at 12 sec interval for 5 mins by fluorimetric analysis relative to control. The conditions noted are these: time 15.0 min. Summed up: as §1

Cruzipain (Trypanosoma cruzi), sequence (P25779 123-467 limits assumed): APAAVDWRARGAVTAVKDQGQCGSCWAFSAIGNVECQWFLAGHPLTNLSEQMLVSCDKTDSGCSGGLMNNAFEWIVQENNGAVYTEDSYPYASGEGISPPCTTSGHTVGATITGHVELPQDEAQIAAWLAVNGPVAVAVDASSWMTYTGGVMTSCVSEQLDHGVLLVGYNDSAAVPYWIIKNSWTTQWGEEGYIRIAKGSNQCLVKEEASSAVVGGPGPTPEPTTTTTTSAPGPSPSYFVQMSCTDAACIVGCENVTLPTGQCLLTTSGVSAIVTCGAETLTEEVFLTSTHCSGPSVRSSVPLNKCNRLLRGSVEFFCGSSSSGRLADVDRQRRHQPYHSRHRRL

With `O=C(Nc1ccc(-c2nc3cc(NC(=O)c4ccc(Cl)cc4)ccc3[nH]2)cc1)c1ccc(Cl)cc1`, the inhibition in assay [1] is 15%; in assay [2], 35.3%; in assay [3] it was 4.6%; in assay [4], 56.1%.
For `CCc1ccc(Nc2cc(C)c3ccc(O)cc3n2)cc1` the same measures were 32.8%, 55%, 36.5% and 38.1%.
Regarding `CCOc1cc(CNC(C)C(O)c2ccccc2)cc(Cl)c1OCC` (centres undefined), the inhibition is 21.7% in assay [1], 46.8% in assay [2], 32.9% in assay [3] and 61.8% in assay [4].
For `O=C(Nc1ccc(-c2nc3ccccc3[nH]2)cc1)c1ccc(Cl)c(Cl)c1` the same measures were 17.4%, 86.9%, 42.8% and 18.3%.
For `COCCN(C(=O)Cc1cccs1)C(C(=O)NCc1ccc(OC)cc1)c1ccc(C(C)C)cc1` (centres undefined) the same measures were 40.6%, 67.5%, 38.5% and 86.7%.
For the compound `Cc1ccccc1OCCSc1nc2ccc(NC(=O)c3ccccc3)cc2s1`, the inhibition in assay [1] was determined as 52.3%; in assay [2], 76.7%; in assay [3], 48.3%; in assay [4] it was 59%.
`O=C(O)C1Cc2c([nH]c3ccccc23)C(c2ccc(Cl)cc2Cl)N1` (centres undefined): the inhibition was 5% in assay [1], 9.5% in assay [2], 0.7% in assay [3] and 78.6% in assay [4].
For the compound `Cn1c(=O)c2cc(C(=O)NCCCN3CCCCCC3)sc2c2ccccc21`, the inhibition in assay [1] was 22.9%; in assay [2], 50.5%; in assay [3], 22.4%; in assay [4], 41.3%.
For `Cc1ccc(Nc2nc(-c3ccccn3)cs2)cc1` the same measures were 17.3%, 19.8%, 4.7% and 80.9%.
For `O=C(CSc1ccc2nnc(-c3cccc(F)c3)n2n1)Nc1ccc2c(c1)OCO2` the same measures were 10.2%, 67.7%, 10.3% and 61.6%.
With `COc1ccccc1C(=O)ON=C(N)Cc1cccc2ccccc12`, the inhibition in assay [1] came out at 32%; in assay [2], 54.9%; in assay [3], 1.4%; in assay [4], 54.3%.
For `COc1ccc(NC(=O)C2c3ccccc3C(=O)N(CC(C)C)C2c2cccs2)cc1` (centres undefined) the same measures were 3.3%, 0%, 0.1% and 78.7%.
For `COc1ccc(-c2nc3cc(Cc4ccc5[nH]c(-c6ccc(OC)cc6)nc5c4)ccc3[nH]2)cc1` the same measures were 100%, 79.9%, 98.6% and 98.7%.
For `CCN(CC)CCNc1ncnc2c1[nH]c1ccc(Br)cc12` the same measures were 57%, 28.5%, 27.5% and 2.7%.
Turning to `O=C(Nc1cccc(-c2nc3ccccc3[nH]2)c1)c1cccc(NC(=O)c2ccco2)c1`, the inhibition in assay [1] is 96.7%; in assay [2], 94.7%; in assay [3] it was 40.1%; in assay [4], 53.9%.
For `CC(C)(C)c1ccc2c(c1)CN(Cc1ccc(Cl)cc1)CO2` the same measures were 52.3%, 51.5%, 28.8% and 61.3%.
For `Cc1ccc(N2C(=O)C3C(C2=O)C2(c4ccccc4)C(=O)C3(c3ccccc3)C(c3ccccc3)=C2c2ccccc2)cc1` (centres undefined) the same measures were 9.2%, 33.6%, 22.3% and 56.3%.
For `COc1ccc(C2c3ccc4ccccc4c3Oc3ncn(CCCN(C)C)c(=N)c32)cc1` (centres undefined) the same measures were 55.6%, 73.2%, 60.9% and 77.8%.
For `CN(N=O)C1=C(NC2CCCCC2)C(=O)c2ccccc2C1=O`, the inhibition in assay [1] was found to be 34.8%; in assay [2] it was 68.2%; in assay [3], 38.7%; in assay [4], 39.5%.
For `Nc1ccc(-c2nc3cc(Cc4ccc5[nH]c(-c6ccc(N)cc6)nc5c4)ccc3[nH]2)cc1` the same measures were 20.2%, 98.2%, 86.6% and 90.1%.
For `CCC(C)NCC(O)(c1ccc(Cl)cc1)c1ccc(Cl)cc1` (centres undefined), the inhibition in assay [1] stood at 32%; in assay [2] it was 67.2%; in assay [3] it was 29.1%; in assay [4], 80.9%.
In the case of `O=C(c1ccccc1F)N(Cc1ccc(Cl)cc1)c1ccccn1`, the inhibition in assay [1] came to 40.7%; in assay [2], 91.6%; in assay [3], 45.8%; in assay [4], 75%.
On to `CCCCCn1c(=N)n(CC(O)COc2cccc(C)c2)c2ccccc21` (centres undefined), for which the inhibition in assay [1] turned out to be 55.2%; in assay [2] it was 87.2%; in assay [3], 40.2%; in assay [4] it was 69.9%.
For `CCCc1c(CC)c(=N)c2ccccc2n1C` the same measures were 21.5%, 54.8%, 29.4% and 59.5%.
With `Clc1ccc2[nH]c3c(NCCCN4CCOCC4)ncnc3c2c1`, the inhibition in assay [1] came to 67%; in assay [2], 62.5%; in assay [3], 48.9%; in assay [4] it was 72.9%.
For `COc1cc(OC)c(N(C)C(=O)c2cc3c(s2)-c2ccccc2S(=O)(=O)C3)cc1Cl` the same measures were 6.4%, 38.1%, 20.7% and 57.9%.
Regarding `COc1ccc(OC)c(C2C3=C(CC(C)(C)CC3=O)N(c3ccc(Cl)c(Cl)c3)C3=C2C(=O)CC(C)(C)C3)c1`, the inhibition in assay [1] came to 28.5%; in assay [2], 72%; in assay [3] it was 16.6%; in assay [4] it was 53.3%.
For `COc1ccc(C(=O)NC(c2ccccc2Cl)c2cc(Cl)c3cccnc3c2O)cc1` (centres undefined) the same measures were 17.1%, 100%, 29.4% and 49.4%.
For `O=C1c2ccccc2-c2nnc(-c3ccc(Br)cc3)cc21` the same measures were 47.8%, 96.3%, 32.7% and 68.8%.
For `COc1ccc(/C=C2/SC(Nc3ccc(F)cc3)=NC2=O)c(OC)c1` the same measures were 29.3%, 54.4%, 21.4% and 54.8%.
Regarding `CC(C)OCc1cc(CN2CCN(c3cccc(Cl)c3)CC2)c(O)c2ncccc12`, the inhibition was 49% in assay [1], 98.2% in assay [2], 8.3% in assay [3] and 83.7% in assay [4].
